# From paper PMC7245552 (Cell chemical biology, 2020)
# T1: K2P2.1 I110D (Mus musculus, UniProt P97438, I125D)
# T1 sequence (P97438 1-411 isoform P97438-2 I110D): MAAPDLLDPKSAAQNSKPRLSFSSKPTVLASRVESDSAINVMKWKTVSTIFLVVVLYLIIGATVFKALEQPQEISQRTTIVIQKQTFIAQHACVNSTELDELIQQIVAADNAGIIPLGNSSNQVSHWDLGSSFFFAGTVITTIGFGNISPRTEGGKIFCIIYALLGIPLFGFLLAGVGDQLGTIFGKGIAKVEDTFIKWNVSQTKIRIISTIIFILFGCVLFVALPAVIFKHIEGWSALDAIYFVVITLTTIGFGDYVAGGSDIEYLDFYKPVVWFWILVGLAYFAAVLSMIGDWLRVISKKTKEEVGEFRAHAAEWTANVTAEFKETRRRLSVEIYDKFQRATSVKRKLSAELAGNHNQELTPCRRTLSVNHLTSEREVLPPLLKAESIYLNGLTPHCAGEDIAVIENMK
# T2: K2P2.1 I110E (Mus musculus, UniProt P97438, I125E)
# T2 sequence (P97438 1-411 isoform P97438-2 I110E): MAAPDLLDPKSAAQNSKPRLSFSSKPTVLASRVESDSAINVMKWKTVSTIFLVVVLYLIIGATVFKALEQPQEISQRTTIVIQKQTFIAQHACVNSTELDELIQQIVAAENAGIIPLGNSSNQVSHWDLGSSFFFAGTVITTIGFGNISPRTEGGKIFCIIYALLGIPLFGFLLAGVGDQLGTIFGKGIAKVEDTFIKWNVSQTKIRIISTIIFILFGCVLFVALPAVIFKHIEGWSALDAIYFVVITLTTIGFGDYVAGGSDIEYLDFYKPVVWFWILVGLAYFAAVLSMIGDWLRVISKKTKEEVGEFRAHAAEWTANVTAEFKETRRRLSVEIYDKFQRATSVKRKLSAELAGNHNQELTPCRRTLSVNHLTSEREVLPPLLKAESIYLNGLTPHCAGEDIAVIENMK
# T3: K2P2.1 I110D/N147E (Mus musculus, UniProt P97438, I125D/N162E)
# T3 sequence (P97438 1-411 isoform P97438-2 I110D/N147E): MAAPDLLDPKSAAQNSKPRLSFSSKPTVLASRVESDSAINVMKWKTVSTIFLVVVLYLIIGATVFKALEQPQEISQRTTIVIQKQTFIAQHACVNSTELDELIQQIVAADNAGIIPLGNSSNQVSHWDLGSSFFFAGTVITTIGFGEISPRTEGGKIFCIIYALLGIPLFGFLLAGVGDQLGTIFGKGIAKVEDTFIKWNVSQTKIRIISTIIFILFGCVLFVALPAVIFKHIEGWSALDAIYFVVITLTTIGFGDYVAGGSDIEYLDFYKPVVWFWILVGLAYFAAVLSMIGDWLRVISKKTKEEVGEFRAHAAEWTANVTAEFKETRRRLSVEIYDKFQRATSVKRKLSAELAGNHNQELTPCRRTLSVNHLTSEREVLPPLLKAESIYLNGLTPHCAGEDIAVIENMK
# T4: K2P2.1 I110D/N147D (Mus musculus, UniProt P97438, I125D/N162D)
# T4 sequence (P97438 1-411 isoform P97438-2 I110D/N147D): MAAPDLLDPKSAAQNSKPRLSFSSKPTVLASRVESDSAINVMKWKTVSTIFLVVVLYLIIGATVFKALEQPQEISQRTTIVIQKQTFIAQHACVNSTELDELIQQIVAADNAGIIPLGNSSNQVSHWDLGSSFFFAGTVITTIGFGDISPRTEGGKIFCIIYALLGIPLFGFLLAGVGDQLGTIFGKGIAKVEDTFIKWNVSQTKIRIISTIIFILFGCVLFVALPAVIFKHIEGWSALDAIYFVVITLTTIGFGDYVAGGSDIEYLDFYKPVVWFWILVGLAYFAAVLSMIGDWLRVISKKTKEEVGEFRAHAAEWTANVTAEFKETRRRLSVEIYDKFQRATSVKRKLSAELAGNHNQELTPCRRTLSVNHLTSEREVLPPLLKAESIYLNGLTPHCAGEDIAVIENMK
# T5: K2P10.1 (TREK-2) (Mus musculus, UniProt Q8BUW1)
# T5 sequence (Q8BUW1 1-535): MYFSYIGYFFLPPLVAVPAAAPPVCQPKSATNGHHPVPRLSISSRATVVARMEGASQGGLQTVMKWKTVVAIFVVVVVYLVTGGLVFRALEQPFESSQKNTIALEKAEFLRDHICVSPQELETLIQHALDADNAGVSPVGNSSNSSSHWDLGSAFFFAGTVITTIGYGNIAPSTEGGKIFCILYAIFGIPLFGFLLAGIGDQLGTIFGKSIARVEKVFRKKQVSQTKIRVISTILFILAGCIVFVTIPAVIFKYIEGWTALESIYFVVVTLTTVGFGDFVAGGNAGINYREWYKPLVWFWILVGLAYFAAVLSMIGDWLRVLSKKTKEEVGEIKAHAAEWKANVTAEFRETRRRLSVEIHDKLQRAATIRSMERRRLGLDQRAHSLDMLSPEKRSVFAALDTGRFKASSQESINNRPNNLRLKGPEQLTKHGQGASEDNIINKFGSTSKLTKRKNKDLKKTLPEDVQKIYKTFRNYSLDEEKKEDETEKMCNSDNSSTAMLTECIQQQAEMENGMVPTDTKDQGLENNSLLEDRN
# T6: K2P2.1 (TREK-1) (Mus musculus, UniProt P97438)
# T6 sequence (P97438 1-411 isoform P97438-2): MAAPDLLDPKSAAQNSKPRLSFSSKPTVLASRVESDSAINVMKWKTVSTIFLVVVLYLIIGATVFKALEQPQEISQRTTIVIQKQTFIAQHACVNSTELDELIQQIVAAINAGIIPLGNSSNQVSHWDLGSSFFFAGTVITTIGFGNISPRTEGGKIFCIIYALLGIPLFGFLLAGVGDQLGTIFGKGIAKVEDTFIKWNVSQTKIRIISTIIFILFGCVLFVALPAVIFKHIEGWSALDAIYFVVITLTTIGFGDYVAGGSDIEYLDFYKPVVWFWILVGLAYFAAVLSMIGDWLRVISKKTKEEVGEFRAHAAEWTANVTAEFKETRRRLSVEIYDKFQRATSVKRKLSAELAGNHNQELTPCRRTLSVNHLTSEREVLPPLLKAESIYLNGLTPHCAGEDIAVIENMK
# B1: K2P2.1 (TREK-1)CRYST I110D (domain or fragment, mouse, UniProt P97438-2 21-322, looked up)
# chain: SFSSKPTVLASRVESDSAINVMKWKTVSTIFLVVVLYLIIGATVFKALEQPQEISQRTTIVIQREKFLRAHPCVSDQELDELIQQIVAADNAGIIPLGASSNQVSHWDLGSSFFFAGTVITTIGFGNISPRTEGGKIFCIIYALLGIPLFGFLLAGVGDQLGTIFGKGIAKVEDTFIKWNVSQTKIRIISTIIFILFGCVLFVALPAVIFKHIEGWSALDAIYFVVITLTTIGFGDYVAGGSDIEYLDFYKPVVWFWILVGLAYFAAVLSMIGDWLRVICKKTKEAVGEFRAHAAEWTANVT
# Tests used:
# K2P2.1 (TREK-1) [1] = details: read-out: EC50 (ML335) activation, ref Lolicato et al., 2017; cited from earlier work
# K2P2.1 I110D = target: T1, K2P2.1 I110D; test: TEVC recordings in Xenopus oocytes, K2P2.1 I110D; assay type: cell-based, Murine
# K2P2.1 I110E = target: T2, K2P2.1 I110E; test: TEVC recordings in Xenopus oocytes, K2P2.1 I110E; assay type: cell-based, Murine; details: K2P2.1 I110E versus K2P2.1 I110D
# Outline: (§1)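 Murine channel cRNA (0.1–6 ng) injected into defolliculated stage V–VI X. laevis oocytes kept at 18°C in ND96 with antibiotics. TEVC 24–48 h later with constant ND96 perfusion; −80 mV hold, 500 ms ramp −140 to +50 mV. Ruthenium compounds were freshly dissolved in ND96. Block corrected for uninjected-oocyte basal current. ≥3 oocytes from ≥2 batches per point; IC50 from Hill fit, coefficient fixed −1.0.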
# K2P2.1 I110D/N147E = target: T3, K2P2.1 I110D/N147E; test: TEVC recordings in Xenopus oocytes, K2P2.1 I110D/N147E; assay type: cell-based, Murine; details: I110D/N147E pair; T = 298K
# Outline: (§2)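 Coupling energy was computed as ΔΔGΩ = RT lnΩ, with R=1.987 cal mol−1 deg−1 and T=298 K. Inputs were RuR inhibition measurements by TEVC in X. laevis oocytes expressing murine mutant channels: −80 mV hold, 500 ms ramp −140 to +50 mV, ND96 perfusion. IC50s came from a Hill fit with coefficient −1.0, using ≥3 oocytes from ≥2 batches per point.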
# K2P2.1 I110D/N147D = target: T4, K2P2.1 I110D/N147D; test: TEVC recordings in Xenopus oocytes, K2P2.1 I110D/N147D; assay type: cell-based, Murine; details: I110D/N147D pair; T = 298K
# Outline: as §2
# K2P10.1 (TREK-2) = target: T5, K2P10.1 (TREK-2); test: TEVC recordings in Xenopus oocytes, K2P10.1; assay type: cell-based, Murine
# Outline: as §1
# K2P2.1 (TREK-1) [2] = target: T6, K2P2.1 (TREK-1); test: TEVC recordings in Xenopus oocytes, K2P2.1; assay type: cell-based, Murine; details: 100 μM Ru360 applied to K2P2.1 (TREK-1)
# Outline: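 Oocytes expressing murine wild-type channel were perfused with ND96 until current was stable, then with 100 μM Ru360 freshly prepared in ND96 and kept light-protected, until current stabilised again. Currents were elicited from a −80 mV hold by a 500 ms ramp −140 to +50 mV. Fractional block was corrected for basal current averaged from uninjected oocytes (n=14).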
# crystal structure = target: the molecule itself; test: crystal structure
molecule,measurement,setting,value
CS(=O)(=O)Nc1ccc(C(=O)NCc2ccc(Cl)cc2Cl)cc1 [ML335],EC50,K2P2.1 (TREK-1) [1],14.3 ± 2.7 µM
same,EC50,"K2P2.1 I110D; read-out: EC50 (ML335) activation, TEVC",11.8 ± 2.3 µM
"N.N.N.N.N.N.N.N.N.N.N.N.N.N.[Cl-].[Cl-].[Cl-].[Cl-].[Cl-].[Cl-].[O-2].[O-2].[Ru+3].[Ru+3].[Ru+4] [RuR, Ruthenium Red]",RuR inhibition fold weaker than that observed for K2P2.1 I110D,K2P2.1 I110E,~ 50 fold
same,"ΔΔG coupling energy, double mutant cycle analysis of RuR binding",K2P2.1 I110D/N147E,-0.3 kcal/mol
same,"ΔΔG coupling energy, double mutant cycle analysis of RuR binding",K2P2.1 I110D/N147D,-4.1 kcal/mol
Ru360,Ru360 IC50 fold weaker than that for RuR,K2P10.1 (TREK-2),> 10 fold
same,Ru360 IC50 fold weaker than that for RuR,K2P2.1 I110D,> 10 fold
same,Effect on channel current,K2P2.1 (TREK-1) [2],no effect
B1,binding result,crystal structure,binds
